Data: ChEMBL document CHEMBL3085637, “Synthesis and anticancer potential of certain novel 2-oxo-N'-(2-oxoindolin-3-ylidene)-2H-chromene-3-carbohydrazides” (Eur J Med Chem, 2013)

Test system: HT-29
Assay: Inhibition of side population in human HT-29 cells at 100 uM after 90 mins using vybrant dyecycle violet staining by FACS analysis
Type: functional
Conditions: HT-29, 1.5 h
Summary of the method: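 HT-29 cells were stained in medium with Vybrant DyeCycle Violet for 90 min at 37 °C, centrifuged and washed with medium. Side-population cells were identified by flow cytometry histograms. The reference control was verapamil, which blocks the transporter responsible for dye exclusion. Results are % side-population inhibition ± SD.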

## COc1ccc(CCN(C)CCCC(C#N)(c2ccc(OC)c(OC)c2)C(C)C)cc1OC (stereo unspecified)
  inhibition at 100 µM: 95%
